Data set [1] can be described thus: Inhibition of Hepatitis C virus genotype 1b BK isolate NS5b polymerase activity using [3H]UTP preincubated for 120 mins measured after 1 hr by scintillation proximity assay. In outline:
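Scintillation proximity assay at 22 °C. Started with [3H]UTP, UTP, 250 nM 5'-biotinylated oligo(rU12) and poly(rA). Stopped at 120 min with tRNA/streptavidin SPA beads/EDTA; 30 min, then CsCl, 1 h, top-count.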

The next data set has as its system Hepatitis C virus. Description: Antiviral activity against Hepatitis C virus genotype 1b infected in human HuH7 cells assessed as inhibition of viral replication after 48 hrs by quantitative RT-PCR. The following applies: Huh-7, 48 h. Type of data set: functional, organism-based, Hepacivirus hominis. The method in brief: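 Huh7/Clone A replicon cells seeded at 40,000/well without G418 and kept overnight at 37 °C, 5% CO2. DMSO-serially diluted compound added (final DMSO 0.5%), 7 concentrations in triplicate, 48 h at 37 °C. Total RNA extracted; HCV replicon RNA quantified by TaqMan RT-qPCR relative to untreated cells (100%). EC50 from a 4-parameter curve fit.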

Data set [2] in a line: Cytotoxicity against human HuH7 cells assessed as cellular GAPDH level after 48 hrs by quantitative RT-PCR. Type of data set: cell-based, Huh-7. The following applies: read-out: GI50.

In general, IC50 refers to the concentration that inhibits the measured activity by half. A high value points to weaker potency. By EC50 is commonly meant the concentration needed to bring the measured effect to its halfway point.

In turn, `COc1cc2c(=O)c(-c3noc(-c4ccccc4)n3)cn(Cc3ccc(Cl)cc3)c2cc1OC` yielded an IC50 in data set [1] of more than 10000 nM.

In the case of `COc1cc2c(=O)c(-c3nc(-c4ccc(Cl)cc4)no3)cn(Cc3ccc(Cl)cc3)c2cc1OC`, the IC50 in data set [1] was more than 10000 nM.

In data set [1], `CN1CCN(c2cc3c(cc2F)c(=O)c(-c2noc(Cc4ccccc4)n2)cn3Cc2ccc(C(F)(F)F)cc2F)CC1` yielded an IC50 of 14 nM. Besides, the EC50 with Hepatitis C virus was found to be 250 nM. In addition, the CC50 at 48 h in data set [2] is 7000 nM.

For `COc1cc2c(=O)c(-c3nnc(Cc4ccc(Cl)cc4)o3)cn(Cc3ccc(Cl)cc3)c2cc1OC`, the IC50 in data set [1] amounted to 1600 nM.

Regarding `COc1cc2c(=O)c(-c3noc(CCc4ccccc4)n3)cn(Cc3ccc(Cl)cc3)c2cc1OC`, the IC50 in data set [1] is more than 10000 nM.

Compound `COc1cc2c(=O)c(-c3nc(Cc4ccccc4)no3)cn(Cc3ccc(Cl)cc3)c2cc1OC` yielded an IC50 in data set [1] of 730 nM.

Consider `CN1CCN(c2cc3c(cc2F)c(=O)c(-c2noc(Cc4ccc(F)cc4F)n2)cn3Cc2ccc(Cl)cc2)CC1`, for which the IC50 in data set [1] was found to be 75 nM. Besides, in the data set with Hepatitis C virus, the EC50 amounted to 3680 nM. The CC50 at 48 h in data set [2] came to 4700 nM.

In the case of `CN1CCN(c2cc3c(cc2F)c(=O)c(-c2nnc(Cc4ccc(F)cc4)o2)cn3Cc2ccc(C(F)(F)F)cc2F)CC1`, half-maximal inhibition in data set [1] (IC50) required 45 nM. For the same compound, the EC50 in the data set with Hepatitis C virus amounted to 730 nM. In data set [2], the CC50 at 48 h stood at 5700 nM.

`CN1CCN(c2cc3c(cc2F)c(=O)c(-c2noc(Cc4ccc(F)cc4)n2)cn3Cc2ccc(C(F)(F)F)cc2F)CC1` showed an IC50 in data set [1] of 15 nM. Also, the EC50 in the data set on Hepatitis C virus stood at 230 nM. For the same compound, the CC50 at 48 h in data set [2] amounted to 6000 nM.

Take `CN1CCN(c2cc3c(cc2F)c(=O)c(-c2nnc(Cc4ccccc4)o2)cn3Cc2ccc(C(F)(F)F)cc2F)CC1`: the IC50 in data set [1] is 38 nM. In addition, the EC50 with Hepatitis C virus came out at 610 nM. Besides, in data set [2], the CC50 at 48 h was 4600 nM.

For `CN1CCN(c2cc3c(cc2F)c(=O)c(-c2noc(Cc4ccccc4)n2)cn3Cc2ccc(C(F)(F)F)cc2)CC1`, the 50% inhibitory concentration (IC50) in data set [1] turned out to be 24 nM. The EC50 with Hepatitis C virus amounted to 360 nM. In addition, in data set [2], the CC50 at 48 h came out at 15000 nM.

For `COc1cc2c(=O)c(-c3noc(Cc4ccccc4)n3)cn(Cc3ccc(Cl)cc3)c2cc1OC`, the IC50 in data set [1] was 41 nM. Besides, the EC50 in the data set with Hepatitis C virus was found to be 10300 nM.

`CN1CCN(c2cc3c(cc2F)c(=O)c(-c2noc(Cc4ccccc4)n2)cn3Cc2ccc(Cl)cc2)CC1` yielded an IC50 in data set [1] of 23 nM. For the same compound, in the data set on Hepatitis C virus, the EC50 amounted to 840 nM. Also, the CC50 at 48 h in data set [2] stood at 7300 nM.

Turning to `COc1ccc2c(c1)c(=O)c(-c1ncc(Cc3ccccc3)o1)cn2Cc1ccc(Cl)cc1`, the IC50 in data set [1] is 1800 nM.

`CN1CCN(c2cc3c(cc2F)c(=O)c(-c2nnc(Cc4ccccc4)o2)cn3Cc2ccc(Cl)cc2)CC1` had a half-inhibitory concentration (IC50) in data set [1] of 115 nM. Moreover, the EC50 in the data set on Hepatitis C virus is 4400 nM. The CC50 at 48 h in data set [2] worked out at 9800 nM.

As to `COc1cc2c(=O)c(-c3nnn(Cc4ccccc4)n3)cn(Cc3ccc(Cl)cc3)c2cc1OC`, the IC50 in data set [1] was more than 10000 nM.

In data set [1], `CN1CCN(c2cc3c(cc2F)c(=O)c(-c2noc(Cc4ccc(F)cc4)n2)cn3Cc2ccc(Cl)cc2)CC1` showed an IC50 of 19 nM. The EC50 with Hepatitis C virus was 1430 nM. The CC50 at 48 h in data set [2] is 6400 nM.

Compound `COc1cc2c(=O)c(C3=N[C@@H](C)[C@@H](c4ccccc4)O3)cn(Cc3ccc(Cl)cc3)c2cc1OC` showed an IC50 in data set [1] of 4300 nM. Besides, the EC50 in the data set on Hepatitis C virus turned out to be 8910 nM.

The record behind these values is ChEMBL document CHEMBL1933010, “3-heterocyclyl quinolone inhibitors of the HCV NS5B polymerase” (Bioorg Med Chem Lett, 2012).
